# Assay results reported in ChEMBL document CHEMBL4373710, “DNA Structural Alteration Leading to Antibacterial Properties of 6-Nitroquinoxaline Derivatives” (J Med Chem, 2019).
# The source made the active and inactive calls. No cut-off for these calls is given here.
# How the values were obtained:
# [1] = test system: Staphylococcus epidermidis; test: Antibacterial activity against Staphylococcus epidermidis MTCC3615 by broth microdilution assay; type: functional
# How it was run: (§1)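 Broth microdilution per CLSI; 5×10^5 cfu/mL bacteria in LB broth; compounds from DMSO stocks, final DMSO under 0.6%, with DMSO control. Plates incubated at the strain's recommended growth temperature and time; growth read as OD600.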
# Pseudomonas aeruginosa = test: Antibacterial activity against Pseudomonas aeruginosa MTCC1688 by broth microdilution assay; type: functional; how it was run: as §1
# HEK293 = test: Induction of morphological changes in HEK293 cells at 5 uM by propidium iodide staining based assay; type: cell-based; details: human, hek293, 5 µM
# DNA [2] = test: Binding affinity to Staphylococcus aureus DNA assessed as induction of structural changes by EtBr staining based agarose gel shift assay; type: nucleic-acid assay
# How it was run: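 S. aureus genomic DNA incubated with compound at stated [compound]:[DNA bp] ratios, 16 h at 37 °C, in NaP buffer pH 7 with 10 mM NaCl. Run on agarose gel, stained with EtBr (1 µg/mL) and classed as supercoiled, structurally altered or condensed.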
# Calf thymus DNA = test: Binding affinity to calf thymus DNA assessed as appearance of induced CD at […] by circular dichroism method; type: nucleic-acid assay; details: Bos taurus
# [3] = test system: Poly(dG-dC)oligonucleotide; test: Binding affinity to poly(dG-dC) DNA (unknown origin) assessed as change in B-DNA structure by circular dichroism method; type: nucleic-acid assay
# How it was run: (§2)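 Poly(dA-dT)·poly(dA-dT) or poly(dG-dC)·poly(dG-dC) held at 10 µM. Titrated with compound from 20 to 60 µM and followed by circular dichroism for change in the B-DNA band and appearance of induced CD.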
# [4] = test system: Poly(dA-dT)oligonucleotide; test: Binding affinity to poly(dA-dT) DNA (unknown origin) assessed as appearance of induced CD up to 6:1 compound to DNA ratio by circular dichroism method; type: nucleic-acid assay; how it was run: as §2
# [5] = test system: Pseudarthrobacter chlorophenolicus; test: Binding affinity to Arthrobacter chlorophenolicus DNA assessed as change in B-DNA structure by circular dichroism method
# How it was run: (§3)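 Genomic DNA isolated from overnight cultures of each strain. Titrated with compound from 15 to 60 µM in a 10 mm quartz cuvette. CD spectra recorded from 230 to 500 nm at 100 nm/min; ellipticity followed at 320 nm.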
# [6] = test system: Pseudarthrobacter chlorophenolicus; test: Binding affinity to Arthrobacter chlorophenolicus DNA assessed as appearance of induced CD up to 60 uM by circular dichroism method; how it was run: as §3
# DNA [7] = test: Binding affinity to DNA isolated from HEK293 cells assessed as change in B-DNA structure at 15 to 180 uM by circular dichroism method; type: ADME, cell-free; details: human, hek293, 180 µM
# DNA [8] = test: Binding affinity to Escherichia coli pBR322 DNA assessed as transition of local to global DNA at 2:1 to 3:1 compound to DNA ratio by atomic force microscopic analysis; type: nucleic-acid assay
# How it was run: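 Supercoiled pBR322 plasmid treated with compound at [compound]:[DNA bp] ratios of 0.5:1, 1:1, 1.5:1, 2:1 and 3:1. Imaged by atomic force microscopy, with DNA height measured and compared against untreated plasmid.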
# DNA [9] = test: Inhibition of ethidium bromide binding to Staphylococcus aureus DNA by fluorescence assay; type: nucleic-acid assay
# How it was run: (§4)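 Fluorescence intercalator displacement: S. aureus genomic DNA 10 µM plus EtBr 5 µM in 10 mM NaP pH 7, 10 mM NaCl, 1% DMSO, at 25 and 37 °C; titrated with 2.5–100 µM compound. Excitation 480 nm, emission 520–700 nm, inner-filter corrected, triplicates; Stern–Volmer analysis, F0/F = 1 + Ksv[Q].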
# DNA [10] = test: Inhibition of ethidium bromide binding to Staphylococcus aureus DNA assessed as Stern-Volmer quenching constant by fluorescence assay; type: nucleic-acid assay; how it was run: as §4
# DNA [11] = test: Binding affinity to Staphylococcus aureus DNA assessed as DNA condensation at 3:1 compound to DNA ratio by atomic force microscopic analysis; type: nucleic-acid assay
# How it was run: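 Isolated S. aureus genomic DNA (2.8 Mbp) treated with compound at increasing [compound]:[DNA bp] ratios, up to 3:1. Imaged by atomic force microscopy against untreated DNA.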
# DNA [12] = test: Induction of DNA condensation in Staphylococcus aureus assessed as nucleoid shrinkage at 10 uM after 1 hr by DAPI staining-based confocal laser scanning fluorescence microscopic analysis; type: nucleic-acid assay
# How it was run: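 S. aureus grown 6 h at 37 °C, washed into PBS and exposed to 10 µM compound or 0.5% DMSO for 1 h at 37 °C with shaking. Fixed in paraformaldehyde for 30 min at 4 °C, then DAPI-stained for 5 min. Nucleoid and cell areas measured from phase contrast/DAPI images; N/C ratio from 35 cells over three independent experiments, mean ± SD.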
# Staphylococcus aureus [13] = test: Induction of DNA fragmentation in Staphylococcus aureus at 3.5 uM by EtBr staining based confocal laser scanning fluorescence microscopic analysis; type: functional, organism-based
# Staphylococcus aureus [14] = test: Induction of morphological changes in Staphylococcus aureus assessed as change in microbe length at 3.5 uM by atomic force microscopic analysis (reference value: 1.37 +/- 0.09 micrometer); type: functional
# Staphylococcus aureus [15] = test: Induction of morphological changes in Staphylococcus aureus assessed as cell aggregation at 3.5 to 5 uM by atomic force microscopic analysis; type: functional, organism-based
# Staphylococcus aureus [16] = test: Induction of morphological changes in Staphylococcus aureus at 3.5 uM measured after 6 hrs by acridine orange dye based confocal laser scanning fluorescence microscopic analysis; type: functional, organism-based
# How it was run: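 S. aureus with 3.5 µM for 6 h at 37°C; fixed in paraformaldehyde, permeabilised with 0.2% Triton X-100 and lysostaphin 0.05 mg/mL; stained with acridine orange 3 µM for 5 min at 37°C; confocal imaging at 60X.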
# Staphylococcus aureus [17] = test: Induction of morphological changes in Staphylococcus aureus assessed as unchanged population at 5 uM measured after 2 hrs by flow cytometric analysis (reference value: 90.4%); type: functional
# Staphylococcus aureus [18] = test: Induction of morphological changes in Staphylococcus aureus assessed as unchanged population at 7.5 uM measured after 2 hrs by flow cytometric analysis (reference value: 90.4%); type: functional
# Staphylococcus aureus [19] = test: Induction of morphological changes in Staphylococcus aureus assessed as increase in changed population measured after 2 hrs by flow cytometric analysis; type: functional, organism-based
# Staphylococcus aureus [20] = test: Disruption of cell membrane in Staphylococcus aureus assessed as accumulation of propidium iodide negative cells at 3.5 uM by flow cytometric analysis (reference value: 98.2%); type: functional
# Staphylococcus aureus [21] = test: Disruption of cell membrane in Staphylococcus aureus assessed as accumulation of propidium iodide positive cells at 3.5 uM by flow cytometric analysis (reference value: 1.7%); type: functional
# Staphylococcus aureus [22] = test: Disruption of cell membrane in Staphylococcus aureus assessed as accumulation of propidium iodide positive cells at 5 uM by flow cytometric analysis (reference value: 1.7%); type: functional
# Staphylococcus aureus [23] = test: Disruption of preformed biofilm in Staphylococcus aureus at MIC measured after 12 hrs by crystal violet staining based light microscopic analysis; type: functional, organism-based
# How it was run: (§5)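 Planktonic cells washed off; 1% crystal violet 10 min, solubilised in 30% acetic acid, A550 read; wells also imaged at 20X by light microscopy.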
# Staphylococcus aureus [24] = test: Disruption of preformed biofilm in Staphylococcus aureus at 4 times MIC measured after 12 hrs by crystal violet staining based light microscopic analysis; type: functional; how it was run: as §5
# [25] = test system: Staphylococcus epidermidis; test: Disruption of preformed biofilm in Staphylococcus epidermidis up to 4 times MIC measured after 12 hrs by crystal violet staining based light microscopic analysis; type: functional, organism-based; how it was run: as §5
smiles,measurement,setting,value
CN(C)CCCNc1nc2cc([N+](=O)[O-])ccc2nc1NCc1ccc(C(F)(F)F)cc1,MIC,[1],2.24 µg/mL
same,MIC,Pseudomonas aeruginosa,6.73 µg/mL
same,Activity,HEK293,Non-Toxic
same,Activity,DNA [2],Dose-dependent effect
same,Activity,Calf thymus DNA,Dose-dependent effect
same,Activity,[3],Dose-dependent effect
same,Activity,[4],inactive
same,Activity,[5],Dose-dependent effect
same,Activity,[6],Active
same,Activity,DNA [7],Active
same,Activity,DNA [8],Active
same,inhibition,DNA [9],Dose-dependent effect
same,KSV,DNA [10],1 ×10⁴ /M
same,Activity,DNA [11],Active
same,Activity,DNA [12],Active
same,Activity,Staphylococcus aureus [13],Active
same,Activity,Staphylococcus aureus [14],2.3 um
same,Activity,Staphylococcus aureus [15],Active
same,Activity,Staphylococcus aureus [16],Active
same,Activity,Staphylococcus aureus [17],82.4%
same,Activity,Staphylococcus aureus [18],81%
same,Activity,Staphylococcus aureus [19],Dose-dependent effect
same,Activity,Staphylococcus aureus [20],91.6%
same,Activity,Staphylococcus aureus [21],7.96%
same,Activity,Staphylococcus aureus [22],20.4%
same,Activity,Staphylococcus aureus [23],Active
same,Activity,Staphylococcus aureus [24],100%
same,Activity,[25],Active
